# ChEMBL document CHEMBL1177719 (J Med Chem, 2010)
# Active and inactive are the calls of the source. The calls are words filed in the database; no cut-off is given here.
# Legend:
# RAW264.7 [1] = assay: Inhibition of LPS-induced iNOS expression in mouse RAW264.7 cells at 34 uM treated 15 mins before LPS challenge measured after 18 hrs by Western blotting; type: functional, cell-based
# Outline: (§1)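 RAW 264.7 cells pretreated 15 min with compound (34 μM), then LPS 1 μg/mL for 18 h. Lysates (30 μg protein) run on 8% SDS-PAGE and transferred to PVDF. Blocked in 5% milk/TBST, probed for iNOS and COX-2 with HRP secondary, ECL detection, β-actin internal control. Band density relative to LPS-treated control; duplicate experiments.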
# HEK293 [2] = assay: Cytotoxicity against human HEK293 cells at 34 uM; type: cell-based; details: hek293, 34 µM
# [3] = target: T1, Prostaglandin G/H synthase 1 (Ovis aries) (UniProt P05979); assay: Inhibition of sheep seminal vesicles COX1 assessed as PGE2 production at 34 uM after 10 mins by ELISA relative to control
# T1 sequence (whole entry): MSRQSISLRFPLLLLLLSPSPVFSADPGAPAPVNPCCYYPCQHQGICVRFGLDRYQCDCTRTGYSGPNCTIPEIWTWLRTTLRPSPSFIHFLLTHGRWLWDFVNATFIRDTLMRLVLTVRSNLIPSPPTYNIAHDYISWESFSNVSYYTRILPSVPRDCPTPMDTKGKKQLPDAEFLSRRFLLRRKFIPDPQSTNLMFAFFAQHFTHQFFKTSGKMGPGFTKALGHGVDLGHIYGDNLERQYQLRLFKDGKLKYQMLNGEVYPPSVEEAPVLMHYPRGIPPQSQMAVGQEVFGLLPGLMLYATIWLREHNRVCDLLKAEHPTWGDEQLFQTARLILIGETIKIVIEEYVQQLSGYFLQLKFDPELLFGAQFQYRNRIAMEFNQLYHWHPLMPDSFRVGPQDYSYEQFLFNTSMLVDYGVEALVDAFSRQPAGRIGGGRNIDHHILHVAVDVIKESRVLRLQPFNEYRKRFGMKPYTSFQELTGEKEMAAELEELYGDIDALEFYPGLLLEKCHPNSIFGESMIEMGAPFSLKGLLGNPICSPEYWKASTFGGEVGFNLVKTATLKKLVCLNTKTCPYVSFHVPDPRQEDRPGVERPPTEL
# Outline: (§2)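 Sheep seminal vesicle COX-1; reaction started with arachidonic acid, 10 min at room temperature, stopped with 27.8 μM indomethacin. PGE₂ quantified by competitive ELISA (PGE₂-acetylcholinesterase tracer, Ellman's reagent, 412 nm) against a PGE₂ standard curve. Result as % of solvent control; IC₅₀ from dose-response curves.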
# HL-60 = assay: Cell cycle arrest in human HL60 cells assessed as accumulation at sub-G1 phase at 34 uM after 24 hrs by flow cytometry; type: functional
# Outline: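 HL-60 cells (2 × 10⁵/well) exposed to samples for 24 h, then stained with NIM-DAPI nuclear isolation medium. Read by flow cytometry under UV excitation; percentage of cells in subG₁ taken from the DNA histogram.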
# KB = assay: Cytotoxicity against human KB cells assessed as cell survival at 20 ug/ml after 72 hrs by sulforhodamine B method; type: functional; details: read-out: Activity
# Outline: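 Sulforhodamine B assay. KB or MCF7 cells plated with samples and held 72 h at 37 °C, 5% CO₂. Fixed 1 h in 10% trichloroacetic acid, stained with 0.4% SRB in 1% acetic acid, dye taken up in 10 mM Tris.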
# [4] = target: T2, Prostaglandin G/H synthase 1 (Ovis aries, UniProt P05979); assay: Inhibition of sheep seminal vesicles COX1 assessed as PGE2 production after 10 mins by ELISA; outline: as §2
# T2 sequence (P05979 whole entry): T1 sequence (whole entry)
# HEK293 [5] = assay: Inhibition of TNF-alpha-induced NF-kappaB activity expressed in HEK293 cells at 34 uM after 48 hrs by luciferase reporter gene assay relative to control; type: cell-based
# Outline: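 Stably transfected 293 cells carrying an NFκB response element–luciferase reporter, exposed to TNFα plus compound for 48 h, then assayed for luciferase. Activity expressed as % of TNFα-treated control. IC₅₀ from five serial dilutions, mean of two experiments.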
# [6] = target: T3, Nitric oxide synthase, inducible (Mus musculus, UniProt P29477)
# T3 sequence (P29477 whole entry): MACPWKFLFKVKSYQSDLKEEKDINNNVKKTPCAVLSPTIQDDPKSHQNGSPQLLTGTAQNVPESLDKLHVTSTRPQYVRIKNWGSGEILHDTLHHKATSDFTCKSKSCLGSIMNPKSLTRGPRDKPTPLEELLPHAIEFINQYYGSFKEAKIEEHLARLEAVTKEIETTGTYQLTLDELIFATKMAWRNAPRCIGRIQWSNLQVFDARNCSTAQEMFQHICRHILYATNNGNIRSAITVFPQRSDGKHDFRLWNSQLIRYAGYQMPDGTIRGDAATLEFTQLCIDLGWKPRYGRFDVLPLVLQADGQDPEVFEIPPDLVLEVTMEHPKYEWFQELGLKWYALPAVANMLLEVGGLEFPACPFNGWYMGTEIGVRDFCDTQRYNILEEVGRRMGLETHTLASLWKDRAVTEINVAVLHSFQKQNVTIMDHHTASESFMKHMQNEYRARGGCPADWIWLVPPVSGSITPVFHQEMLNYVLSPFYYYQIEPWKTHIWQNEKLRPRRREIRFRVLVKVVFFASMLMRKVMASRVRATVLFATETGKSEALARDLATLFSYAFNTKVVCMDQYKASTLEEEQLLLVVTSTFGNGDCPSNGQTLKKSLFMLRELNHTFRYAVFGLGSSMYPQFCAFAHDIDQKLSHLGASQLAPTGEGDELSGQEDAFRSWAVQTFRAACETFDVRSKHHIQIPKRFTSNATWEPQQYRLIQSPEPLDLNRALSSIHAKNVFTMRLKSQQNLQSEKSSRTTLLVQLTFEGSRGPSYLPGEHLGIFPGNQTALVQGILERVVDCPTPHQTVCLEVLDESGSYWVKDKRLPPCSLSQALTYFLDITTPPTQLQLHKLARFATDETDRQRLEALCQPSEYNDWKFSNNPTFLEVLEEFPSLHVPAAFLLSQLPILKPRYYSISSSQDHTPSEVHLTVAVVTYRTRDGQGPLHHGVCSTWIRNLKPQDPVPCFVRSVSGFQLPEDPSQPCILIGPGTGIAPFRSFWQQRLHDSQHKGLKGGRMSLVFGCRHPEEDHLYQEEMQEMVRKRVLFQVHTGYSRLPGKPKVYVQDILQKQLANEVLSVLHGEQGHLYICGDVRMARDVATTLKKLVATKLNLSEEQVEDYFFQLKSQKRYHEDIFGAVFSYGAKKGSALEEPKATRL
# RAW264.7 [7] = assay: Inhibition of LPS-induced COX2 expression in mouse RAW264.7 cells at 34 uM treated 15 mins before LPS challenge measured after 18 hrs by immunoblotting; type: functional, cell-based
# Outline: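 RAW 264.7 cells pretreated with samples 15 min, then LPS 1 μg/mL for 18 h. Lysates (30 μg protein) run on 8% SDS-PAGE, transferred to PVDF, probed with primary and HRP secondary antibodies, ECL detection. β-actin internal control; band density quantified relative to the LPS-only control; duplicate experiment.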
# MCF7 = assay: Cellular uptake in human MCF7 cells assessed per millions cells at 50 uM after 24 hrs by LC/MS/MS analysis; type: ADME, cell-based; details: mcf7, 24 h
# [8] = target: NAD(P)H dehydrogenase [quinone] 1 (Mus musculus) (UniProt Q64669); assay: Induction of quinone reductase 1 in mouse Hepa 1c1c7 cells assessed as drug level required to double enzyme activity by MTT assay
# [9] = target: T4, Nitric oxide synthase, inducible (Mus musculus) (UniProt P29477); assay: Inhibition of iNOS-mediated nitric oxide production in mouse RAW 264.7 cells at 34 uM pretreated 30 mins measured after 20 hrs by Griess reaction method relative to control; type: cell-based
# T4 sequence (whole entry): T3 sequence (P29477 whole entry)
# Outline: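 RAW 264.7 macrophages seeded at 1 × 10⁵ cells/well for 24 h. Compounds in phenol red-free DMEM added 30 min before LPS (1 μg/mL), then 20 h further incubation. Nitrite in medium measured by Griess reagent at 540 nm against a sodium nitrite standard curve; inhibition at 34 μM.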
# Aromatase = target: T5, Aromatase (Homo sapiens, UniProt P11511); details: read-out: INH
# T5 sequence (P11511 whole entry): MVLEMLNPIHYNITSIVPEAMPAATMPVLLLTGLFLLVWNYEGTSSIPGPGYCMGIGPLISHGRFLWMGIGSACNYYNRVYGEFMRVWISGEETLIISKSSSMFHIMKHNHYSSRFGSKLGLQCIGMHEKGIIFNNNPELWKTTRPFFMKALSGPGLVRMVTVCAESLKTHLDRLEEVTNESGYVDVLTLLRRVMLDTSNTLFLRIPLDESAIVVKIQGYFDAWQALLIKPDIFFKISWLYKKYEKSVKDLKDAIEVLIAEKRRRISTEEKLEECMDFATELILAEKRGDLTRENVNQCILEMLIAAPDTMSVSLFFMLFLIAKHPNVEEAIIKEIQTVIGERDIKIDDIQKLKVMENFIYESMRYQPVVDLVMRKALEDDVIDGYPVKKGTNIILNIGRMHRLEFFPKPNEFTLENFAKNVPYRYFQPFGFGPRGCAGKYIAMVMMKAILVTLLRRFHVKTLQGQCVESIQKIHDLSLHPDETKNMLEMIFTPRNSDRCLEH
# [10] = Antioxidant activity assessed as nitric oxide scavenging activity at 60 uM; type: functional
# Outline: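 Compounds diluted tenfold in PBS and incubated with sodium nitroprusside (final compound 60 μM, SNP 5 mM) for 3 h at room temperature. Nitrite measured by Griess reagent, absorbance 540 nm. % inhibition given as average of triplicates ± standard deviation.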
# [11] = target: T4, Nitric oxide synthase, inducible (Mus musculus); assay: Inhibition of iNOS-mediated nitric oxide production in LPS-stimulated mouse RAW 264.7 cells at 34 uM pretreated 30 mins before LPS challenge measured after 20 hrs by Griess reaction method relative to control; type: cell-based
# RAW264.7 [12] = assay: Inhibition of LPS-induced COX2 expression in mouse RAW264.7 cells at 34 uM treated 15 mins before LPS challenge measured after 18 hrs by Western blotting relative to control; type: functional; outline: as §1
# [13] = Antioxidant activity assessed as DPPH scavenging activity at 340 uM after 30 mins; type: functional
# NAD(P)H dehydrogenase [quinone] 1 (Mus musculus), sequence (Q64669 whole entry): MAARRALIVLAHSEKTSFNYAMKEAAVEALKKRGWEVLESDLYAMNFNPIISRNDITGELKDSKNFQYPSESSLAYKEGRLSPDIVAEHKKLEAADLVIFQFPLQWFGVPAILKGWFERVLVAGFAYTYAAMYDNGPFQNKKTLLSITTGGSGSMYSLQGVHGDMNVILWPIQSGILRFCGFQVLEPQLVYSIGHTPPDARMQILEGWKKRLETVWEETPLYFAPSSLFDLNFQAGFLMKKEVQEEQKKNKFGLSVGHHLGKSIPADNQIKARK
Structure (SMILES),inhibition (RAW264.7 [1]),Activity (HEK293 [2]),inhibition [3],Activity (HL-60),viability at 20 µg/mL (KB),IC50 [4],inhibition (HEK293 [5]),IC50 [6],inhibition (RAW264.7 [7]),Drug uptake (MCF7),CD [8],Activity [9],inhibition at 34 µM (Aromatase),Activity [10],inhibition [11],fold change (FC) (RAW264.7 [12]),inhibition [13]
Oc1ccc(/C=C/c2cc(O)cc(O)c2)cc1 [RESVERATROL],Active,Non-toxic,75.2%,24.9%,47.8%,6.65 µM,75.7%,15 µM,inactive,54.7 pmol,–,–,–,–,–,–,–
O=S(=O)([O-])Oc1ccc(/C=C/c2cc(O)cc(OS(=O)(=O)[O-])c2)cc1.[K+].[K+],–,Non-toxic,23.3%,–,–,–,53.4%,–,inactive,–,> 10.1 µM,inactive,22.5%,0%,41.7%,0.6,6.8%
